Results reported in ChEMBL document CHEMBL5247621, “From dopamine 4 to sigma 1: Synthesis, SAR and biological characterization of a piperidine scaffold of σ1 modulators” (Eur J Med Chem, 2022).

Assays:
[1] = molecular target: T1, Sigma non-opioid intracellular receptor 1 (Homo sapiens, UniProt Q99720); assay: Displacement of [3H] Pentazocine from sigma 1 receptor in HEK293 cell membrane; type: cell membranes
[2] = Plasma protein binding in human assessed as unbound fraction; type: ADME, cell-free
Method in brief: (§1)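 Plasma protein binding by equilibrium dialysis in human or mouse plasma, reported as fraction unbound (fu).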

[3] = molecular target: T2, D(4) dopamine receptor (Homo sapiens, UniProt P21917); assay: Displacement of [3H]N-methylspiperone from D4 receptor in HEK293 cell membrane; type: cell membranes
T2 sequence (P21917 whole entry): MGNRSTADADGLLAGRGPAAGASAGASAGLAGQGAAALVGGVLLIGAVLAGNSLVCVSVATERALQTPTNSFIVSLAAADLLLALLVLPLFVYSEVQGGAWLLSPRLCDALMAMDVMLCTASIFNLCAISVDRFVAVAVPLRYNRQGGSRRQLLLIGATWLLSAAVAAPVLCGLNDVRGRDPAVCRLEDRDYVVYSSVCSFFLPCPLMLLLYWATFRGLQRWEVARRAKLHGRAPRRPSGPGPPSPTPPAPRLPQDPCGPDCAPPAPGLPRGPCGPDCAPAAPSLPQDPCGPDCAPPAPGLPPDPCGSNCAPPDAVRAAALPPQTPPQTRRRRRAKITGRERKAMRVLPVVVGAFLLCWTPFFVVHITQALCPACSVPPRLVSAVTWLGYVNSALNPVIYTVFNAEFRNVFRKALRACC

[4] = Tmax in mouse plasma at 5 mg/kg, ip measured after 24 hrs; type: ADME, organism-based; conditions: in vivo
Method in brief: (§2)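 Discrete mouse study, single intraperitoneal dose of 5 mg/kg in 10% DMSO/10% Cremophor EL/30% PEG400/50% water. Plasma and brain concentrations followed over 24 h. Parameters estimated by non-compartmental analysis.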

[5] = Mean residence time in mouse brain at 5 mg/kg, ip measured after 24 hrs; type: ADME, organism-based; conditions: in vivo; method in brief: as §2
[6] = Ratio of total drug concentration in mouse brain to plasma at 5 mg/kg, ip measured after 1 hr; type: ADME, organism-based
Method in brief: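 Mice received 5 mg/kg IP in 10% DMSO/10% Cremophor EL/30% PEG400/50% water. Kp is total brain concentration divided by total plasma concentration, taken at 1 h and 5 h post-dose.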

[7] = Ratio of free drug concentration in mouse brain to plasma at 5 mg/kg, ip measured after 5 hrs; type: ADME, organism-based; conditions: read-out: K(p,uu,brain)
Method in brief: (§3)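 Mice received 5 mg/kg IP in 10% DMSO/10% Cremophor EL/30% PEG400/50% water. Kp,uu is free brain over free plasma concentration at 1 h and 5 h. Free levels are corrected with unbound fractions measured in mouse plasma protein binding and in mouse brain homogenate binding.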

[8] = Half life in mouse brain at 5 mg/kg, ip measured after 24 hrs; type: ADME, organism-based; conditions: in vivo; method in brief: as §2
[9] = Half life in mouse plasma at 5 mg/kg, ip measured after 24 hrs; type: ADME, organism-based; conditions: in vivo; method in brief: as §2
[10] = molecular target: T1, Sigma non-opioid intracellular receptor 1; assay: Binding affinity to sigma 1 receptor in human Jurkat cells; type: cell-based
[11] = AUC(infinity) in mouse plasma at 5 mg/kg, ip measured after 24 hrs; type: ADME, organism-based; parameters: dose 5 mg/kg, time 24 hrs, route ip; conditions: in vivo; method in brief: as §2
[12] = Cmax in mouse brain at 5 mg/kg, ip measured after 24 hrs; type: ADME, organism-based; parameters: time 24 hrs, dose 5 mg/kg, route ip; method in brief: as §2
[13] = Tmax in mouse brain at 5 mg/kg, ip measured after 24 hrs; type: ADME, organism-based; conditions: in vivo; method in brief: as §2
[14] = molecular target: D(1B) dopamine receptor (Homo sapiens, UniProt P21918); assay: Displacement of [3H]SCH23390 from D5 receptor in HEK293 cell membrane assessed as inhibition constant; type: cell membranes
D(1B) dopamine receptor, sequence (P21918 whole entry): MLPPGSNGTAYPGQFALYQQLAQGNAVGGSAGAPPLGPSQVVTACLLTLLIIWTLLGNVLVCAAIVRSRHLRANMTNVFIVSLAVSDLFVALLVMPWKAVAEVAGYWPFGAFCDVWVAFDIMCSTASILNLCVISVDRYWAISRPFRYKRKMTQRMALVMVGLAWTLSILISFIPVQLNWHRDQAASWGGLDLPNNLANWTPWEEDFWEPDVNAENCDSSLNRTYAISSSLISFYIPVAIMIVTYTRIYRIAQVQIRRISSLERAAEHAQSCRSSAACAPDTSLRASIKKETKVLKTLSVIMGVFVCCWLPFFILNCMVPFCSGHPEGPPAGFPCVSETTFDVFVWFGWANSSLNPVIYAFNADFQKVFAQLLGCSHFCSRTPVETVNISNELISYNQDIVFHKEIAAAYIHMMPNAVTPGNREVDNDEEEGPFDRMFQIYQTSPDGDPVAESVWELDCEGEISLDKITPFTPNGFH
Method in brief: (§4)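 Competitive radioligand binding in membranes harvested from HEK293 cells, with one radioligand per target: [3H]N-methylspiperone for D2, D3 and D4; [3H]SCH23390 for D1 and D5; [3H]pentazocine for σ1; [3H]DTG for σ2. Ki derived from inhibition of binding, each run in triplicate.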

[15] = molecular target: Sigma intracellular receptor 2 (Homo sapiens, UniProt Q5BJF2); assay: Displacement of [3H]DTG from sigma-2 receptor in HEK293 cell membrane assessed as inhibition constant; type: cell membranes; method in brief: as §4
Sigma intracellular receptor 2, sequence (Q5BJF2 whole entry): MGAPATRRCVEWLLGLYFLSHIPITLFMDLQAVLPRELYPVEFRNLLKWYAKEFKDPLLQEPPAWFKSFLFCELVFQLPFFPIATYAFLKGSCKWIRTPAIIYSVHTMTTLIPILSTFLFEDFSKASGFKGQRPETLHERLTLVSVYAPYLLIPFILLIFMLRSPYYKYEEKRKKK

[16] = molecular target: D(1A) dopamine receptor (Homo sapiens, UniProt P21728); assay: Displacement of [3H]SCH23390 from D1 receptor in HEK293 cell membrane assessed as inhibition constant; type: cell membranes; method in brief: as §4
D(1A) dopamine receptor, sequence (P21728 whole entry): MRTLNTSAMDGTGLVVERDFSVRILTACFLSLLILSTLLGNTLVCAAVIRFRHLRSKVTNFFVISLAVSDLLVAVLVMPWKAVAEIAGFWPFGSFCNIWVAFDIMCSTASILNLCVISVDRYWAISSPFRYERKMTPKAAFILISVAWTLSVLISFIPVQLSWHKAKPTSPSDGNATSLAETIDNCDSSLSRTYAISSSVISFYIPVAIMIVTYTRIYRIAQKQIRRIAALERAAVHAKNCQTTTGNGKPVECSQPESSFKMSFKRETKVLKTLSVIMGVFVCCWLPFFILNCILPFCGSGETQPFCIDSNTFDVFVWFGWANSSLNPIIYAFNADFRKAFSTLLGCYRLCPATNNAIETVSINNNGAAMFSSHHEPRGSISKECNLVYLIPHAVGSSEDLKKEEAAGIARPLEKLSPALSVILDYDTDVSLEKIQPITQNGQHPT

[17] = Cmax in mouse plasma at 5 mg/kg, ip measured after 24 hrs; type: ADME, organism-based; parameters: dose 5 mg/kg, time 24 hrs, route ip; conditions: in vivo; method in brief: as §2
[18] = Mean residence time in mouse plasma at 5 mg/kg, ip measured after 24 hrs; type: ADME, organism-based; conditions: in vivo; method in brief: as §2
[19] = AUC(infinity) in mouse brain at 5 mg/kg, ip measured after 24 hrs; type: ADME, organism-based; parameters: dose 5 mg/kg, time 24 hrs, route ip; method in brief: as §2
[20] = Ratio of free drug concentration in mouse brain to plasma at 5 mg/kg, ip measured after 1 hr; type: ADME, organism-based; method in brief: as §3
[21] = molecular target: T3, D(4) dopamine receptor (Homo sapiens) (UniProt P21917); assay: Displacement of [3H]N-methylspiperone from D4 receptor in HEK293 cell membrane assessed as inhibition constant at 10 uM relative to control; type: cell membranes; parameters: scale not given: the % may be the effect or the level left
T3 sequence (whole entry): T2 sequence (P21917 whole entry)

[22] = Plasma protein binding in mouse assessed as unbound fraction; type: ADME; method in brief: as §1
[23] = molecular target: D(2) dopamine receptor (Homo sapiens, UniProt P14416); assay: Displacement of [3H]N-methylspiperone from D2 receptor in HEK293 cell membrane assessed as inhibition constant; type: cell membranes; method in brief: as §4
D(2) dopamine receptor, sequence (P14416 whole entry): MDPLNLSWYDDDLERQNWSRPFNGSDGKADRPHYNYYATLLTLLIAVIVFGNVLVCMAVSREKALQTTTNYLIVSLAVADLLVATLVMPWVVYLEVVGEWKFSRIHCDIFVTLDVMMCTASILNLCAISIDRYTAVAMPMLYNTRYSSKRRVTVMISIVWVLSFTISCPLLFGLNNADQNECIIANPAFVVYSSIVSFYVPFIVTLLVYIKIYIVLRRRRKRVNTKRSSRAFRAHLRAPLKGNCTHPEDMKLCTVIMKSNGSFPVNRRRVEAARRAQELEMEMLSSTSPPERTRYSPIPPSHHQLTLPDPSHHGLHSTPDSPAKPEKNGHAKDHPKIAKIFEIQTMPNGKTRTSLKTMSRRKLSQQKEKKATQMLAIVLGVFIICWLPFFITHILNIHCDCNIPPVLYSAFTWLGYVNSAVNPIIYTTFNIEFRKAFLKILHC

[24] = molecular target: D(3) dopamine receptor (Homo sapiens, UniProt P35462); assay: Displacement of [3H]N-methylspiperone from D3 receptor in HEK293 cell membrane assessed as inhibition constant; type: cell membranes; method in brief: as §4
D(3) dopamine receptor, sequence (P35462 whole entry): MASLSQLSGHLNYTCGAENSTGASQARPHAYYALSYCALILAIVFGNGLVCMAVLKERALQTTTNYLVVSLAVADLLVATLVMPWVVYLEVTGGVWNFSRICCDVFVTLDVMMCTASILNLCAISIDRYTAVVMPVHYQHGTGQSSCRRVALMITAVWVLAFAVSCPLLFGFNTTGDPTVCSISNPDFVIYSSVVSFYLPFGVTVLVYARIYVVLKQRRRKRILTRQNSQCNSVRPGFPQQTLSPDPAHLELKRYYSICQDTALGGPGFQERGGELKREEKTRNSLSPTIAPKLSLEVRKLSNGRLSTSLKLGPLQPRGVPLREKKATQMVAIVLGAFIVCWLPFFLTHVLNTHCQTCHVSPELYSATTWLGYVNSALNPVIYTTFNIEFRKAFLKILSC

T1 sequence (Q99720 whole entry): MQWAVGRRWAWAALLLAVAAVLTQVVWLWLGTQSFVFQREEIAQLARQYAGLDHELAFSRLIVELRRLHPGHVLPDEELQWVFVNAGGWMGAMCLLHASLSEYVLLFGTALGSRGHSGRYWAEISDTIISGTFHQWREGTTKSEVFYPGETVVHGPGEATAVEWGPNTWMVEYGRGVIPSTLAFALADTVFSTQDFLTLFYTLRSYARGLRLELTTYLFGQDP

SMILES: Fc1ccc(COC2CCN(Cc3cc4ccc(Cl)cc4[nH]3)CC2)cc1F
- Ki ([1]; read-out: Ki): 0.0081 µM
- Fu [2]: < 0.3%

SMILES: Fc1cccc(CO[C@H]2CCCN(Cc3cn4ccccc4n3)C2)c1
- Ki ([3]; read-out: Ki): 1.21 µM
- Ki ([1]; read-out: Ki): 0.49 µM

SMILES: Fc1ccc(COC2CCN(Cc3ncc4ccccn34)CC2)cc1F
- Ki ([1]; read-out: Ki): 0.143 µM

SMILES: Fc1ccc(COC2CCN(Cc3ccc4[nH]cnc4c3)CC2)cc1F
- Tmax [4]: 0.28 h
- MRT [5]: 8.43 h
- Kp [6]: 2.78
- Kp uu at 5 h [7]: 6.44
- t1/2 [8]: 9.11 h
- t1/2 [9]: 2.14 h
- Ki [10]: 0.012 µM
- AUC [11]: 0.952 µg·h/mL
- Cmax [12]: 0.86 µg/mL
- Tmax [13]: 0.56 h
- Ki [14]: > 10 µM
- Ki [15]: 0.166 µM
- Ki [16]: > 10 µM
- Cmax [17]: 0.527 µg/mL
- Ki ([1]; read-out: Ki): 0.0083 µM
- MRT [18]: 2.12 h
- AUC(0-inf) [19]: 4.56 µg·h/mL
- K(p,uu,brain) [20]: 1.59

SMILES: Cc1ccccc1CO[C@H]1CCCN(Cc2cn3ccccc3n2)C1
- Activity [21]: 60%
- Ki ([1]; read-out: Ki): 0.503 µM

SMILES: FC(F)(F)Oc1cccc(CO[C@H]2CCCN(Cc3cn4ccccc4n3)C2)c1
- Ki ([1]; read-out: Ki): 0.035 µM

SMILES: FC(F)(F)c1cccc(COC2CCN(Cc3cc4ccc(Cl)cc4[nH]3)CC2)c1
- Ki ([3]; read-out: pKi (converted)): 0.209 µM
- Ki ([1]; read-out: Ki): 0.014 µM

SMILES: Cc1csc(OC[C@@H]2CN(Cc3cc4ccc(Cl)cc4[nH]3)CCO2)n1
- Ki ([3]; read-out: Ki): 0.169 µM
- Ki ([1]; read-out: Ki): 0.388 µM

SMILES: COc1ccc(CN2CCC[C@H](OCc3ccc(C)cc3)C2)cc1F
- Fu [22]: 2.5%
- Ki ([1]; read-out: Ki): 0.0055 µM
- Fu [2]: 1.3%

SMILES: Cc1c(Cl)cccc1NC(=O)CN1CCC2(CCCN(Cc3ccc(F)c(F)c3)C2)C1 (stereo not given)
- Activity [21]: 23%
- Ki ([1]; read-out: Ki): 0.019 µM

SMILES: Fc1ccc(CN2CCCC23CCN(Cc2cc4ccc(Cl)cc4[nH]2)C3)cc1F (stereo not given)
- Ki [23]: > 10 µM
- Ki ([3]; read-out: Ki): 0.268 µM
- Ki [14]: > 10 µM
- Ki [24]: 0.118 µM
- Ki [15]: 0.023 µM
- Ki [16]: 2.37 µM
- Ki ([1]; read-out: Ki): 0.0055 µM
- Ki ([1]; read-out: pKi (converted)): 0.00537 µM

SMILES: Fc1ccc(CN2CCCC3(CCN(Cc4cc5ccc(Cl)cc5[nH]4)C3)C2)cc1F (stereo not given)
- Ki [23]: > 10 µM
- Activity [21]: 39%
- Ki [14]: > 10 µM
- Ki [24]: 0.345 µM
- Ki [15]: 0.03 µM
- Ki [16]: 1.53 µM
- Ki ([1]; read-out: Ki): 0.0071 µM

SMILES: COc1ccc(CN2CCC[C@H](OCc3cccc(F)c3)C2)cc1F
- Ki ([1]; read-out: Ki): 0.0043 µM

SMILES: c1ccc(OC[C@@H]2CN(Cc3ccc4[nH]ccc4c3)CCO2)cc1
- Ki ([3]; read-out: Ki): 0.0033 µM
- Ki ([1]; read-out: Ki): 0.044 µM

SMILES: Cc1cc(NC(=O)CN2CCC3(CCCN3Cc3ccc(F)c(F)c3)C2)ccc1F (stereo not given)
- Activity [21]: 14%
- Ki [14]: > 10 µM
- Ki [24]: 0.512 µM
- Ki [15]: 0.047 µM
- Ki [16]: > 10 µM
- Ki ([1]; read-out: Ki): 0.016 µM

SMILES: FC(F)(F)c1cccc(COC2CCN(Cc3cn4ccccc4n3)CC2)c1
- Ki ([3]; read-out: Ki): 0.175 µM
- Fu [22]: 8.8%
- Ki ([1]; read-out: Ki): 0.0035 µM
- Fu [2]: 2.2%

SMILES: Fc1ccc2c(CN3CCC(F)(F)[C@H](CCc4ccccc4)C3)c[nH]c2c1
- Ki ([3]; read-out: Ki): 0.0035 µM
- Ki ([1]; read-out: Ki): 0.052 µM
